The record followed here is ChEMBL document CHEMBL2069274, “Novel 3-nitro-1H-1,2,4-triazole-based amides and sulfonamides as potential antitrypanosomal agents” (J Med Chem, 2012).

Data set [1] is described as follows: Selectivity index, ratio of IC50 for rat L6 cells to IC50 for Trypanosoma cruzi Tulahuen C4 amastigotes.
Data set [2] concerns Trypanosoma cruzi. In words: Ratio of benznidazole IC50 to compound IC50 for Trypanosoma cruzi Tulahuen C4 amastigotes. It counts as functional.
The subject of data set [3] is L6. In words: Cytotoxicity against rat L6 cells. Type of data set: cell-based. Put shortly:
(§1)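 96-well format screens: bloodstream-form T. b. rhodesiense trypomastigotes, T. cruzi amastigotes within infected L6 rat skeletal myoblasts, axenically grown L. donovani amastigotes, and uninfected L6 cells for cytotoxicity. IC50 (μM) obtained by linear regression from sigmoidal dose–inhibition curves.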

Data set [4] relates to Trypanosoma brucei rhodesiense. In words: Antitrypanosomal activity against Trypanosoma brucei rhodesiense STIB 900 trypomastigotes. Type of data set: functional, organism-based. In a few lines: as §1
In data set [5] the test system is Leishmania donovani. The data set is described as follows: Antileishmanial activity against Leishmania donovani MHOM-ET67/L82 amastigotes. Type of data set: functional, organism-based. Put shortly:
as §1

The nature of data set [6]: Selectivity index, ratio of IC50 for rat L6 cells to IC50 for Trypanosoma brucei rhodesiense STIB900 trypomastigotes.
The subject of data set [7] is Trypanosoma brucei brucei. The data set is described as follows: Antitrypanosomal activity against bloodstream form of Trypanosoma brucei brucei Lister 427 clone 221a. It counts as functional, organism-based. Put shortly: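 Bloodstream-form parasites seeded at 1 × 10^3 per ml in growth medium with a range of compound concentrations; where required, TbNTR expression induced with tetracycline (1 μg/mL). Incubation 3 days at 37 °C, then Alamar blue added for a further 16 h. Cell density read and IC50 determined.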

In data set [8] the test system is Trypanosoma cruzi. The data set is described as follows: Antitrypanosomal activity against Trypanosoma cruzi Tulahuen C4 amastigotes. Type of data set: functional, organism-based. In a few lines: as §1
For data set [9], the system named is Trypanosoma brucei brucei. The data set is described as follows: Antitrypanosomal activity against bloodstream form of Trypanosoma brucei brucei Lister 427 clone 221a overexpressing tet-inducible NTR in absence of tetracycline after 3 days. To be noted: 72 h.
In data set [10] the test system is Trypanosoma brucei brucei. In words: Antitrypanosomal activity against bloodstream form of Trypanosoma brucei brucei Lister 427 clone 221a overexpressing tet-inducible NTR in presence of tetracycline after 3 days. To be noted: 72 h.
Data set [11] concerns Trypanosoma brucei brucei. In words: Selectivity ratio of IC50 for Trypanosoma brucei brucei Lister 427 clone 221a overexpressing tet-inducible NTR in absence of tetracycline to IC50 for Trypanosoma brucei brucei overexpressing tet-inducible NTR in presence of tetracyclin.

pIC50: −log10 of the molar value.

With `O=[N+]([O-])c1ncn(CCCNS(=O)(=O)c2cc(C(F)(F)F)cc(C(F)(F)F)c2)n1`, the selectivity ratio was 338 in data set [1] and 9.6 in data set [6]. The “Ratio IC50” value in data set [2] worked out at 4.9. Further, the pIC50 (in general, the negative decadic logarithm of the IC50, by convention in mol/L) in data set [3] was 3.96; in [4] it was 4.95; in [5] it was 4.68; in data set [7], 5.18; in [8], 6.49.

As to `Cn1ccnc1S(=O)(=O)NCCn1cnc([N+](=O)[O-])n1`, the figures for the selectivity ratio in [1] and in data set [6] were above 4 and above 9.3, respectively. Besides, the “Ratio IC50” value in data set [2] came to 0. For the same compound, the pIC50 in data set [3] is below 3.48; in data set [4] it was 4.45; in data set [5] it was below 3.48; in [8] it was 4.08.

With `O=C(Cn1ccnc1[N+](=O)[O-])NCc1ccccc1` [BENZNIDAZOLE], the pIC50 in data set [9] was 4.66; in data set [10], 5.66; in data set [8] it was 5.81. Also, the “Ratio IC50” value in [11] came to 10.

`Nc1nc(N)nc(Nc2ccc([As]3SCC(CO)S3)cc2)n1` (configuration not stated) [MELARSOPROL]: the pIC50 in [9] and in data set [10] was 8.47 each time. Besides, in data set [11], the “Ratio IC50” value is on record as 1.

For the compound `O=[N+]([O-])c1ncn(CCCCNS(=O)(=O)c2ccc(C(F)(F)F)cc2)n1`, the figures for the selectivity ratio in data set [1] and in data set [6] were 120 and 240, respectively. For the same compound, the “Ratio IC50” value in data set [2] was determined as 2.2. For the same compound, the pIC50 in data set [3] was 4.07; in data set [4], 6.45; in data set [5], 5.11; in data set [8] it was 6.15.

For the compound `O=[N+]([O-])c1ncn(CCCNS(=O)(=O)Cc2ccccc2)n1`, the selectivity ratio was above 138 in data set [1] and above 47.4 in [6]. Also, the “Ratio IC50” value in [2] is 0.7. Besides, the pIC50 in data set [3] is below 3.51; in data set [4], 5.19; in [5], 4.10; in data set [8], 5.65.

Regarding `O=C(NCCCn1cnc([N+](=O)[O-])n1)c1cc(C(F)(F)F)cc(C(F)(F)F)c1`, the figures for the selectivity ratio in data set [1] and in data set [6] were 291 and 11.4, respectively. Moreover, the “Ratio IC50” value in data set [2] is 2.4. In addition, the pIC50 in data set [3] was 3.73; in [4], 4.79; in data set [5], 4.91; in data set [7] it was below 5.00; in data set [8] it was 6.19.

Consider `O=[N+]([O-])c1ncn(CCNS(=O)(=O)c2cc(C(F)(F)F)cc(C(F)(F)F)c2)n1`, for which the selectivity ratio came to 66.2 in data set [1] and 3 in data set [6]. The “Ratio IC50” value in data set [2] amounted to 0.9. For the same compound, the pIC50 in data set [3] was 3.95; in [4], 4.44; in data set [5], 4.48; in [7], 5.10; in data set [8] it was 5.78.

`COc1cc([C@@H]2c3cc4c(cc3[C@H](O)[C@H]3COC(=O)[C@H]23)OCO4)cc(OC)c1OC` [PODOFILOX] had a negative logarithm of the IC50 (pIC50) in data set [3] of 7.66.

For `O=[N+]([O-])c1ncn(CCCNS(=O)(=O)c2cc(C(F)(F)F)ccc2C(F)(F)F)n1`, the selectivity ratio in data set [1] came out at 178. Also, in [2], the “Ratio IC50” value is 2.4. Moreover, the pIC50 is 3.94 in data set [3]; 4.99 in data set [4]; 4.34 in [5]; below 5.00 in data set [7]; 6.19 in [8].

For the compound `O=C(NCCCn1cnc([N+](=O)[O-])n1)c1cccc(C(F)(F)F)c1`, in data set [1], the selectivity ratio was above 826. In addition, the “Ratio IC50” value in data set [2] was found to be 4.4. In addition, the pIC50 in [3] was below 3.53; in data set [4] it was 5.42; in data set [5] it was 4.43; in data set [7] it was below 5.00; in [8], 6.45.

Take `O=[N+]([O-])c1ncn(CCNS(=O)(=O)Cc2ccccc2)n1`: the selectivity ratio is above 48 in data set [1] and above 38.3 in [6]. In [2], the “Ratio IC50” value is reported as 0.2. For the same compound, the pIC50 in data set [3] was below 3.49; in [4], 5.08; in [5] it was 3.95; in [8], 5.19.

As for `O=C(NCCCn1cnc([N+](=O)[O-])n1)c1ccc(-c2ccccc2)cc1`, the selectivity ratio in [1] stood at 2780; in data set [6], 199. Besides, the “Ratio IC50” value in data set [2] is on record as 36.3; in [11], 6. Also, the pIC50 in [9] was 6.55; in data set [10], 7.30; in [3], 3.93; in data set [4] it was 6.23; in [5], 5.08; in [7], 6.52. Besides, in data set [8], the pIC50 is 7.37.

Regarding `O=C(NCCn1cnc([N+](=O)[O-])n1)c1ccc(OC(F)(F)F)cc1`, the selectivity ratio was above 357 in data set [1] and above 131 in data set [6]. Moreover, in data set [2], the “Ratio IC50” value is 2.1. Besides, the pIC50 is below 3.58 in [3], 5.70 in [4], 4.53 in data set [5] and 6.14 in [8].

Turning to `O=C(NCCCn1cnc([N+](=O)[O-])n1)c1ccc(C(F)(F)F)nc1`, the selectivity ratio in data set [1] was above 84. For the same compound, the “Ratio IC50” value in data set [2] was found to be 0.5. In addition, the pIC50 in [3] is below 3.54; in data set [4] it was 5.45; in [5], 4.02; in data set [7], 5.10; in data set [8], 5.46.

As to `O=[N+]([O-])c1ncn(CCCNS(=O)(=O)c2cccc3cccnc23)n1`, the selectivity ratio in data set [1] was 519. For the same compound, the “Ratio IC50” value in data set [2] came to 3.9. For the same compound, the pIC50 in data set [3] is 3.68; in data set [4], 5.19; in data set [5], 4.48; in [7] it was below 5.00; in data set [8] it was 6.40.

Consider `O=[N+]([O-])c1ncn(CCCNS(=O)(=O)c2ccc(-c3ccccc3)cc2)n1`, for which the selectivity ratio in data set [1] amounted to 1760. Besides, the “Ratio IC50” value in data set [2] was 55.8; in data set [11], 6. Moreover, the pIC50 in data set [9] was 6.36; in data set [10], 7.15; in [3], 4.30; in [4], 5.98; in [5], 5.12; in data set [7], 6.30. Moreover, the pIC50 in data set [8] is 7.55.

For `O=C(NCCCn1cnc([N+](=O)[O-])n1)c1cnc2ccccc2n1`, the selectivity ratio in data set [1] is above 379. Besides, the “Ratio IC50” value in data set [2] is on record as 1.9. The pIC50 is below 3.51 in data set [3]; 4.46 in [4]; 4.20 in data set [5]; below 5.00 in [7]; 6.09 in [8].

As for `Cn1ccnc1S(=O)(=O)NCCCn1cnc([N+](=O)[O-])n1`, the selectivity ratio in data set [1] is above 15; in data set [6] it was above 14.5. For the same compound, the “Ratio IC50” value in [2] was found to be 0.1. For the same compound, the pIC50 in [3] is below 3.50; in [4], 4.66; in [5] it was 3.65; in data set [8], 4.69.

As for `O=C(NCCCn1ccnc1[N+](=O)[O-])c1ccc(C(F)(F)F)cc1`, in data set [1], the selectivity ratio came to 29. Further, in [2], the “Ratio IC50” value is reported as 0.3. Also, the pIC50 in [3] is 3.75; in [4], 4.67; in data set [5] it was 4.86; in data set [8], 5.22.

`O=C(NCCCn1ccnc1[N+](=O)[O-])c1ccc(OC(F)(F)F)cc1`: the selectivity ratio in data set [1] turned out to be 74. For the same compound, the “Ratio IC50” value in data set [2] amounted to 0.4. The pIC50 in data set [3] is 3.56; in data set [4] it was 4.33; in [5], 4.44; in [8] it was 5.43.
